Only some compounds are listed: those with a hit (about 3.7% of all), similar ones and a draw of the others.
KCNK3 inh: human KCNK3 channel inhibition, primary screen. CHO-KCNK3 thallium flux, FluxOR fluorescence; active compounds read low. B-score at 10 µM. O14649. 340,000 compounds, 0.84% hits;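 active means B-score under library mean minus 4 SD, starting fluorescence ratio at most library mean plus 5 SD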;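 further: more negative B-score means stronger inhibition of thallium flux through KCNK3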
hERG protect: compounds protecting human hERG from proarrhythmic drug block | Q12809 | CHO-hERG, FluxOR thallium flux, dofetilide IC70 present | activation (rescue from dofetilide block), less the hit threshold, % at 10 µM | 310,000 compounds, 0.51% hits | AID 1511;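 active means activation above the mean of controls blocked by dofetilide plus 5 SD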;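 further: thallium influx through hERG after potassium depolarization seen as dye fluorescence rise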
KCNQ1 act: potentiators or activators of human KCNQ1 potassium channel | P51787 | CHO-K1 KCNQ1, thallium flux FluxOR fluorescence; active compounds read high | B-score at 10 µM | 310,000 compounds, 0.35% hits | AID 2648;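 active means fluorescence ratio B-score, a plate-corrected score, at least three library SD, with initial intensity B-score within 5 SD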
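System: Stable KCNQ1 CHO-K1 line | Incubation: 90 min dye loading and 20 min compound exposure, both at room temperature | Measure: Ratio B score | Medium: Assay buffer for compound exposure, DMSO matched across wells | Compound dosing: Single-concentration screen | Probe or stimulus: K+/Tl+ depolarizing stimulus | Measured by: Kinetic FluxOR fluorescence, 10 s baseline plus 110 s post-stimulus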
Kir21 inh: inhibitors of mouse Kir2.1 inward-rectifier potassium channel; P35561; HEK293-Kir2.1, FluxOR thallium flux fluorescence; active compounds read low; B-score at 10 µM; 310,000 compounds, 0.85% hits; AID 1672;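 active means fluorescence ratio B-score at or below minus 3 SD of library scores, with starting-brightness B-score within 2 SD, cut at about -4.2 in these data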;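 further: channel flux triggered by added potassium and thallium sulfate stimulus; B-score of peak minus minimum fluorescence over baseline after thallium stimulus; more negative B-score means stronger Kir2.1 block with less thallium influx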
KCNK9 inh: human KCNK9 channel inhibition; AID 488922; HEK293 KCNK9, FluxOR thallium flux fluorescence; active compounds read low; Q9NPC2; 310,000 compounds, 1.2% hits; B-score at 10 µM;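 active means ratio B-score over 3 SD below the library mean, with starting fluorescence within 5 SD of its mean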;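 further: negative B-score means less thallium flux so channel inhibition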
KCNQ1 inh: human KCNQ1 channel inhibition; B-score at 10 µM; CHO-K1 KCNQ1, FluxOR thallium flux fluorescence; active compounds read high; AID 2642; P51787; 310,000 compounds, 1.3% hits;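 active means compounds whose thallium flux B-score, printed positive for inhibition, exceeds three library SD while starting fluorescence stays within three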;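 further: channel opened by potassium depolarization with thallium stimulus after 20 min compound exposure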
Starred values were filed as active, the others as inactive; i = inactive; / = not tested or not shown.

SMILES	KCNK3 inh	hERG protect	KCNQ1 act	Kir21 inh	KCNK9 inh	KCNQ1 inh
O=C(CSc1nc(-c2ccccc2)ns1)NCC1CCCO1 (configuration not stated)	i	-9	i	-0.99	i	i
N#CC1=C(SCC(=O)c2ccc(Cl)cc2)NC2=C(C(=O)CCC2)C1c1ccco1 (configuration not stated)	i	-16	i	1.3	i	i
N#CC1(Cc2ccccc2Cl)c2ccccc2C=CN1C(=O)c1ccccc1 (configuration not stated)	i	-12	i	0.29	i	8*
COc1cccc(NC(=O)CSc2nc3c(sc4ccccc43)c(=O)n2CCN(C)C)c1	i	-15	i	-0.65	i	i
CNC(=O)c1ccc(-n2cccn2)nc1	i	-12	i	1.3	i	i
S=c1nc(C2CCCCC2)[nH]c2ccccc12	i	10*	22*	-0.77	i	i
CC(=O)c1c(CSc2ccccc2)oc2ccc(O)c(CN(C)C)c12	i	-9	i	-6.5*	i	i
CCOC(=O)c1cc(-c2ccccc2)sc1NC(=O)C(C)(C)C	i	-6	i	-0.63	i	i
Cc1nn(Cc2ccc(C(=O)NC(C)(C)C)o2)c(C)c1Br	i	-17	i	-0.67	i	i
COc1ccc(NC(=O)/C(=C/c2ccc(OC(C)=O)c(OC)c2)NC(C)=O)cc1	i	-3	88*	0.77	i	i
O=C(Nc1ccc(Cl)cc1C(F)(F)F)C(Sc1nnc(-c2cccs2)o1)c1ccccc1 (configuration not stated)	i	-12	i	1.9	i	6*
C/C(=N\Oc1cccc(F)n1)c1ccc(Cl)cc1Cl	i	-8	i	0.34	i	6*
COCc1cc(N2CCOCC2)nc(-c2ccccc2)n1	i	-4	i	-0.02	i	i
CCOC(=O)c1ccccc1-n1nnnc1C	i	-7	i	0.25	i	i
COc1cc(C(C[N+](=O)[O-])c2c(N)n(C)c(=O)n(C)c2=O)ccc1O (configuration not stated)	i	-3	i	0.01	i	6*
CC(C)Sc1nc(C(F)(F)F)cc(=O)n1-c1ccccc1	i	-14	i	-4.4*	i	i
O=C(O)c1cc(NS(=O)(=O)c2cccc3ccccc23)ccc1O	i	-2	i	1.4	i	i
O=C(NC(=S)N1CCN(C/C=C/c2ccccc2)CC1)c1c(F)cccc1F	i	-4	7*	0.01	i	i
COc1ccc(S(=O)(=O)NCC(=O)N(Cc2ccco2)C(C(=O)NC(C)(C)C)C(C)C)cc1 (configuration not stated)	i	-6	i	-0.81	i	i
COc1ccc(OC)c(S(=O)(=O)N2CCC(NC(=O)c3ccccc3)CC2)c1	i	-5	i	-0.06	-7.3*	i
O=C1C2CC=CCC2C(=O)N1c1ccc(Cc2ccncc2)cc1 (configuration not stated)	i	5.0*	i	0	i	i
COc1ccccc1NC(=O)COc1ccc2c(c1)OCO2	i	-10	i	-1	i	i
Cc1ccc(-n2cc(CNCCCn3ccnc3C)c(-c3ccc(F)cc3)n2)cc1	i	-15	i	-7.9*	i	i
COc1ccccc1C(CCNCc1ccc(N(C)C)cc1)c1ccc(OC(C)C)cc1 (configuration not stated)	i	-27	i	-4.4*	i	10*
CC(C)(C)C(=O)NC(=S)NNC(=O)c1ccc(Cl)cc1Cl	i	-9	16*	0.02	i	i
SMILES	KCNK3 inh	hERG protect	KCNQ1 act	Kir21 inh	KCNK9 inh	KCNQ1 inh
CCOc1cc(CNC2CCCC2)ccc1OCc1ccccc1Cl	i	-21	i	-4.4*	i	i
CC(=O)Nc1ccc(/C=N/N2C(=O)NC(C)(c3ccc(OC(F)F)cc3)C2=O)cc1 (configuration not stated)	i	-10	34*	0.93	i	i
COc1ccc(C(=O)NCCSc2ccccc2)cc1	i	1	i	-1.3	i	i
CCOC(=O)C1CCN(Cc2cccc(OCc3ccccc3)c2)CC1	i	-4	i	-7.9*	i	i
COc1ccc(OCc2cc(C(=O)N3CCCCCCC3)no2)c(Cl)c1	i	-6	i	1	i	i
Cc1ccc(C(=O)Nc2cc3ccccc3oc2=O)cc1	i	-3	i	0.02	i	i
Cc1ccccc1/C=N\NC(=O)c1ccccc1-n1cccc1	i	-10	i	0.16	i	i
O=C(c1cc(COc2ccc3ncccc3c2)on1)N1CCCC1	i	-11	i	1.4	i	i
CCOC(=O)c1c(C)cccc1OCC(N)=O	i	6.2*	i	-1.2	i	i
COc1ccc(S(=O)(=O)N2CCCc3ccccc32)cc1OC	i	-10	i	-5.3*	i	i
COC(=O)C1=C(C(=O)OC)[C@@H]2N(C)c3ccccc3[C@@]23C[C@@H](C(=O)OC)N(C(=O)c2ccc(Br)cc2)C3=N1	i	-8	30*	-2.4	i	i
CS(=O)(=O)N(CC(=O)N1CCCCCC1)c1cc(Cl)ccc1Cl	i	-2	i	-0.95	i	i
O=c1c(/C=C(\O)c2ccc(F)cc2)nc2ccccc2n1-c1ccccc1	i	-2	i	-1.1	i	6*
O=C(CC1(CC(=O)N2CCOCC2)CCCC1)Nc1ccccc1	i	/	/	/	/	/
CCCOc1ccc(C(=O)NNC(=S)NC(=O)c2ccco2)cc1	i	18*	12*	-0.62	i	i
CCN1CCN(CCCOc2ccccc2-c2ccccc2)CC1	i	-12	i	0.34	i	i
CCOC(=O)c1c(C)[nH]c(C(=O)N/N=C\c2ccccc2O)c1C	i	-5	i	0.34	i	i
c1ccc(-c2noc(CN3CCN(C(c4ccccc4)c4ccccc4)CC3)n2)cc1	i	-12	i	-0.11	-7.2*	i
CC(C)NCC1CCc2cc(CO)c([N+](=O)[O-])cc2N1 (configuration not stated)	i	-3	i	-0.05	i	i
COCCNC(=O)C(=O)N/N=C/c1ccc(C(=O)OC)cc1	i	14*	i	-0.09	i	i
CC1CCN(C(=S)NC(=O)c2ccc(C(C)(C)C)cc2)CC1	i	14*	29*	1.1	i	i
CC(C)N(Cc1ccccc1)C(=S)Nc1ccc(F)cc1	i	14*	i	-0.29	i	i

From PubChem
